Reference: ChEMBL document CHEMBL1153725, “Tetrahydroquinoline derivatives as CRTH2 antagonists” (Bioorg Med Chem Lett, 2009)

Tests used:
[1] = biological target: T1, Prostaglandin D2 receptor 2 (Homo sapiens, UniProt Q9Y5Y4); experiment: Displacement of [3H]PGD2 from human CRTH2 receptor expressed in 293 cells by scintillation counting in presence of 0.5% BSA; type: cell-based, HEK293
T1 sequence (Q9Y5Y4 whole entry): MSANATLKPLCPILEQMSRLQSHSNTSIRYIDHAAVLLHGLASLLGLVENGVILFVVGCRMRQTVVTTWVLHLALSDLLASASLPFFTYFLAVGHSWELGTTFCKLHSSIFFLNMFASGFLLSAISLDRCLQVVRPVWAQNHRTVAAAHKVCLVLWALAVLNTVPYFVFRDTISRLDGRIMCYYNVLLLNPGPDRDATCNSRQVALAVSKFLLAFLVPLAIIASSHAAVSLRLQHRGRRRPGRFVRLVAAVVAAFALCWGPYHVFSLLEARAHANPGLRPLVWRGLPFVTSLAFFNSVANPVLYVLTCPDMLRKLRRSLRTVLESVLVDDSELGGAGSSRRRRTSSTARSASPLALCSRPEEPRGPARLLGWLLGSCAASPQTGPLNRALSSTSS
Method in brief: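 Whole-cell binding on 293 cells stably transfected with hCRTH2. [3H]-PGD2 incubated with cells plus increasing compound concentrations in binding buffer containing 0.5% BSA. Cells washed, bound label counted by scintillation, and the concentration giving 50% inhibition of binding taken as IC50. Means of three experiments.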

Eosinophil = experiment: Inhibition of PGD2-induced human eosinophil shape change by flow cytometry; type: functional, cell-based
Method in brief: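 Enriched human eosinophils at 10^6 cells/mL in PBS with Ca2+/Mg2+, 0.1% BSA, 10 mM Hepes, 10 mM glucose. Antagonist or vehicle (0.05% DMSO) applied 10 min at room temperature, then 10 nM PGD2 for 10 min at 37 °C. Response expressed as % of maximal PGD2 response. Means of two experiments.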

[2] = biological target: T2, Prostaglandin D2 receptor (Homo sapiens, UniProt Q13258); experiment: Displacement of [3H]PGD2 from human DP receptor expressed in 293 cells by scintillation counting in presence of 0.5% BSA; type: cell-based, HEK293
T2 sequence (Q13258 whole entry): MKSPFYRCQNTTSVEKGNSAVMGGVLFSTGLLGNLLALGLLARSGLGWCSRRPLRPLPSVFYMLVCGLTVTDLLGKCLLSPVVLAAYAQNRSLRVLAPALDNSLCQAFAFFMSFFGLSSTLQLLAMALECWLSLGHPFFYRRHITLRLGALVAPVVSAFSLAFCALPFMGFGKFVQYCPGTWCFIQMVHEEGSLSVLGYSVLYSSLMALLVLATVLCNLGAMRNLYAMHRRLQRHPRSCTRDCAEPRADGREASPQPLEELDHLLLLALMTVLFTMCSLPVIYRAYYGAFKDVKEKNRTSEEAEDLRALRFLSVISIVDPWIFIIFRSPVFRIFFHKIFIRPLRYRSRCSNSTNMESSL
Method in brief: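 hDP binding on stably transfected 293 cells. [3H]-PGD2 incubated with 293(hDP) cells and increasing compound concentrations in buffer with 0.5% BSA. After washing, remaining bound radioligand counted by scintillation, and IC50 read as the concentration giving 50% inhibition. Means of three experiments.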

[3] = biological target: T1, Prostaglandin D2 receptor 2; experiment: Displacement of [3H]PGD2 from human CRTH2 receptor expressed in 293 cells by scintillation counting in presence of 50% human plasma; type: cell-based, HEK293
Method in brief: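 Whole-cell binding on 293 cells stably transfected with hCRTH2, run in binding buffer containing 50% human plasma. [3H]-PGD2 incubated with cells and rising compound concentrations. After washing, cell-bound label measured by scintillation counting, and IC50 taken as the concentration halving binding. Means of three experiments.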

SMILES	IC50 [1] [nM]	further results
CC1CC(N(C(=O)CCC(=O)ON)c2ccccc2)c2ccccc2N1C(=O)c1ccccc1 (racemic)	29	
CC1CC(N(C(=O)c2ccccc2)c2ccccc2)c2ccccc2N1C(=O)c1ccccc1 (racemic)	105	
CC(=O)N(c1ccccc1)[C@@H]1C[C@H](C)N(C(=O)c2ccccc2)c2ccccc21	17	IC50 (Eosinophil): 141 nM; IC50 [2]: > 10000 nM; IC50 [3]: 440 nM
CC1CC(N(c2ccccc2)S(=O)(=O)c2ccccc2)c2ccccc2N1C(=O)c1ccccc1 (racemic)	5500	
CC(=O)N(c1ccccc1)C1CC(C)N(C(=O)c2ccc(Oc3ccccc3)cc2)c2ccccc21 (racemic)	13	
CC(=O)N(c1ccccc1)[C@H]1C[C@H](C)N(C(=O)c2ccccc2)c2ccccc21 (racemic)	> 10000	
CC(=O)N(c1ccccc1)C1CC(C)N(C(=O)OCc2ccccc2)c2ccccc21 (racemic)	910	
CC(=O)N(c1ccccc1)C1CC(C)N(C(=O)c2ccc(C)cc2)c2ccccc21 (racemic)	41	
CC(=O)N(c1ccccc1)[C@H]1C[C@@H](C)N(C(=O)c2ccccc2)c2ccccc21	420	IC50 [3]: > 10000 nM
CC(=O)N(c1ccccc1)C1CC(C)N(C(=O)c2ccccc2C)c2ccccc21 (racemic)	1420	
CC(=O)N(c1ccccc1)C1CC(C)Nc2ccccc21 (racemic)	> 50000	
CC(=O)NC1CC(C)N(C(=O)c2ccccc2)c2ccccc21 (racemic)	3620	
COc1ccc(C(=O)N2c3ccccc3C(N(C(C)=O)c3ccccc3)CC2C)cc1 (racemic)	28	IC50 [3]: 130 nM
CC(=O)N(c1ccccc1)C1CC(C)N(C(=O)c2ccc(Cl)cc2)c2ccccc21 (racemic)	93	
CC1CC(N(C(=O)c2cccc(C(=O)O)c2)c2ccccc2)c2ccccc2N1C(=O)c1ccccc1 (racemic)	40300	
CC(=O)N(c1ccccc1)C1CC(C)N(C(=O)c2ccc(C(C)(C)C)cc2)c2ccccc21 (racemic)	34	
CCN(C(C)=O)C1CC(C)N(C(=O)c2ccccc2)c2ccccc21 (racemic)	250	
CCN(c1ccccc1)C1CC(C)N(C(=O)c2ccccc2)c2ccccc21 (racemic)	3170	

SMILES	IC50 [1] [nM]	further results
CC(=O)N(c1ccccc1)C1CC(C)N(C(=O)/C=C/c2ccccc2)c2ccccc21 (racemic)	210	
CC(=O)N(Cc1ccccc1)C1CC(C)N(C(=O)c2ccccc2)c2ccccc21 (racemic)	430	
CC(=O)N(c1ccccc1)[C@@H]1C[C@H](C)N(C(=O)c2ccccc2)c2ccccc21 (racemic)	43	IC50 [3]: 1050 nM
CC(=O)N(c1ccccc1)C1CC(C)N(C(=O)Cc2ccccc2)c2ccccc21 (racemic)	1750	
C[C@H]1C[C@@H](N(C(=O)CCC(=O)O)c2ccccc2)c2ccccc2N1C(=O)c1ccccc1	3	IC50 (Eosinophil): 0.77 nM; IC50 [2]: > 10000 nM; IC50 [3]: 9 nM
CC(=O)N(c1ccccc1)C1CC(C)N(C(=O)c2ccc(OC(F)(F)F)cc2)c2ccccc21 (racemic)	26	IC50 [3]: > 10000 nM
CC1CC(N(C(=O)CCC(=O)O)c2ccccc2)c2ccccc2N1C(=O)c1ccccc1 (racemic)	5	IC50 [3]: 28 nM
CC1CC(Nc2ccccc2)c2ccccc2N1C(=O)c1ccccc1 (racemic)	> 50000	
C[C@@H]1C[C@H](N(C(=O)CCC(=O)O)c2ccccc2)c2ccccc2N1C(=O)c1ccccc1	400	IC50 [3]: 39 nM
CC1CC(N(C(=O)/C=C/C(=O)O)c2ccccc2)c2ccccc2N1C(=O)c1ccccc1 (racemic)	2280	
CCCCC(=O)N(c1ccccc1)C1CC(C)N(C(=O)c2ccccc2)c2ccccc21 (racemic)	64	
CC(=O)N(c1ccccc1)C1CC(C)N(Cc2ccccc2)c2ccccc21 (racemic)	200	
CC(=O)N(c1ccccc1)C1CC(C)N(C(=O)c2ccc(C)c(C)c2)c2ccccc21 (racemic)	92	
CC(=O)N(c1ccccc1)C1CC(C)N(S(=O)(=O)c2ccccc2)c2ccccc21 (racemic)	62000	
CC1CC(N(C(=O)CCCC(=O)O)c2ccccc2)c2ccccc2N1C(=O)c1ccccc1 (racemic)	22	
CC(=O)N(c1ccccc1)C1CC(C)N(C(=O)c2cccc(C)c2)c2ccccc21 (racemic)	74	
CCCCC(=O)N1c2ccccc2C(N(C(C)=O)c2ccccc2)CC1C (racemic)	1460	
CC1CC(N(C(=O)CC(=O)O)c2ccccc2)c2ccccc2N1C(=O)c1ccccc1 (racemic)	540	
